Test [1] addresses T1, Melanocyte-stimulating hormone receptor (Homo sapiens, UniProt Q01726). Nature of the test: Displacement of [125I]-[Nle4, D-Phe7]alpha-MSH from human melanocortin 1 receptor expressed in HEK293 cells at 10 uM. Format: cell-based.
Target sequence in this assay (Q01726 whole entry, looked up): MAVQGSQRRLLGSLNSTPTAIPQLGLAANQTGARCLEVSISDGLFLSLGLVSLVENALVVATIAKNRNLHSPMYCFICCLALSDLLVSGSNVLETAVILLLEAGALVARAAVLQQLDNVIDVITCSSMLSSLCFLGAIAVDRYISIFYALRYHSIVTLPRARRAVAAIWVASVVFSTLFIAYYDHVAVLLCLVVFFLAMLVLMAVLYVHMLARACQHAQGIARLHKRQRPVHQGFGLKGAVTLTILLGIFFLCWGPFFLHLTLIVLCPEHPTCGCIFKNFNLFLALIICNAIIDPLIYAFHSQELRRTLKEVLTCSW
For test [2], the target named is T1, Melanocyte-stimulating hormone receptor. The test can be described thus: Agonist activity at human melanocortin 1 receptor expressed in HEK293 cells assessed as cAMP accumulation at 10 uM. Format: functional, cell-based. The method in brief: (§1)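 cAMP accumulation assay in stably transfected HEK293 cells: 0.5 mM IBMX preincubation, 3 min ligand exposure at 37 °C, [3H]cAMP/PKA binding read-out against a standard curve. The cAMP produced at 10 μM ligand is expressed as percent of that produced by 10 μM MT-II (% max effect).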
Target sequence in this assay (Q01726 whole entry, looked up): as above

For test [3] the target is unchanged. Nature of the test: Agonist activity at human melanocortin 1 receptor expressed in HEK293 cells assessed as cAMP accumulation at 10 uM realtive to MT2. Format: functional, cell-based. An outline of the steps: as §1
In general terms: cAMP levels reflect the balance of adenylyl cyclase and phosphodiesterase activity.
Target sequence in this assay (Q01726 whole entry, looked up): as above

The target of test [4] is T2, Melanocortin receptor 3 (Homo sapiens, UniProt P41968). The test can be described thus: Agonist activity at human melanocortin 3 receptor expressed in HEK293 cells assessed as cAMP accumulation at 10 uM realtive to MT2. Format: functional, cell-based. An outline of the steps: as §1
The target of test [5] is T3, Melanocortin receptor 4 (Homo sapiens, UniProt P32245). The test can be described thus: Displacement of [125I]-[Nle4, D-Phe7]alpha-MSH from human melanocortin 4 receptor expressed in HEK293 cells at 10 uM. Format: cell-based. On the technique in general: Loss of bound radioactivity is the signal in a displacement assay; it reports binding, not function.
For test [6], the target named is T3, Melanocortin receptor 4. The test can be described thus: Agonist activity at human melanocortin 4 receptor expressed in HEK293 cells assessed as cAMP accumulation at 10 uM. Format: functional, cell-based. The method in brief: as §1
The target in test [7] is T3, Melanocortin receptor 4. Nature of the test: Agonist activity at human melanocortin 4 receptor expressed in HEK293 cells assessed as cAMP accumulation at 10 uM realtive to MT2. Format: functional, cell-based. An outline of the steps: as §1
Test [8] deals with T4, Melanocortin receptor 5 (Homo sapiens, UniProt P33032). Nature of the test: Displacement of [125I]-[Nle4, D-Phe7]alpha-MSH from human melanocortin 5 receptor expressed in HEK293 cells at 10 uM. Format: cell-based.
The target of test [9] is T4, Melanocortin receptor 5. Nature of the test: Agonist activity at human melanocortin 5 receptor expressed in HEK293 cells assessed as cAMP accumulation at 10 uM. Format: functional, cell-based. An outline of the steps: as §1
The target in test [10] is T4, Melanocortin receptor 5. The test can be described thus: Agonist activity at human melanocortin 5 receptor expressed in HEK293 cells assessed as cAMP accumulation at 10 uM realtive to MT2. Format: functional, cell-based. An outline of the steps: as §1
In test [11] the target is T2, Melanocortin receptor 3. Nature of the test: Displacement of [125I]-[Nle4, D-Phe7]alpha-MSH from human melanocortin 3 receptor expressed in HEK293 cells at 10 uM. It is filed as cell-based.
Test [12] deals with T2, Melanocortin receptor 3. The test can be described thus: Agonist activity at human melanocortin 3 receptor expressed in HEK293 cells assessed as cAMP accumulation at 10 uM. It is filed as functional, cell-based. An outline of the steps:
as §1

The target in test [13] is T1, Melanocyte-stimulating hormone receptor. Nature of the test: Displacement of [125I]-[Nle4, D-Phe7]alpha-MSH from human melanocortin 1 receptor expressed in HEK293 cells. Format: cell-based. The method in brief: (§2)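 Whole HEK293 cells stably expressing each hMCR, seeded 48 h before assay (50000 cells/well), washed in MEM with 25 mM bicarbonate. Cells incubated 40 min at 37 °C with unlabeled peptide plus [125I]-NDP-α-MSH (33.06 pM, 20000 cpm/well) in MEM, 25 mM HEPES pH 7.4, 0.2% BSA, 1 mM 1,10-phenanthroline, leupeptin, bacitracin. Cells washed, lysed with NaOH/Triton X-100, and gamma-counted. IC50 by nonlinear fit, two experiments in triplicate […].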
Target sequence in this assay (Q01726 whole entry): as the sequence (Q01726 whole entry, looked up) above

Test [14] deals with T2, Melanocortin receptor 3. The test can be described thus: Displacement of [125I]-[Nle4, D-Phe7]alpha-MSH from human melanocortin 3 receptor expressed in HEK293 cells. It is filed as cell-based. The method in brief: as §2
In test [15] the target is T2, Melanocortin receptor 3. The test can be described thus: Agonist activity at human melanocortin 3 receptor expressed in HEK293 cells assessed as cAMP accumulation. Format: functional, cell-based. The method in brief:
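Stably transfected HEK293 cells seeded 48 h before assay (50000 cells/well), rinsed, preincubated 1 min at 37 °C in Earle's balanced salt solution with 0.5 mM IBMX, then given peptide at varying concentrations for 3 min at 37 °C. Stopped with ice-cold Tris/EDTA and boiling 7 min. cAMP measured by [3H]cAMP competition for PKA against a standard curve. EC50 by nonlinear least-squares fit, mean of two experiments in triplicate.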

Molecules are shown by their SMILES. The source made the active and inactive calls. The calls are words filed in the database; no cut-off is given here.

As usually defined, the IC50 is the concentration that inhibits the measured activity by half. What is called EC50 is the concentration giving half of the maximal effect.

T4 sequence (P33032 whole entry): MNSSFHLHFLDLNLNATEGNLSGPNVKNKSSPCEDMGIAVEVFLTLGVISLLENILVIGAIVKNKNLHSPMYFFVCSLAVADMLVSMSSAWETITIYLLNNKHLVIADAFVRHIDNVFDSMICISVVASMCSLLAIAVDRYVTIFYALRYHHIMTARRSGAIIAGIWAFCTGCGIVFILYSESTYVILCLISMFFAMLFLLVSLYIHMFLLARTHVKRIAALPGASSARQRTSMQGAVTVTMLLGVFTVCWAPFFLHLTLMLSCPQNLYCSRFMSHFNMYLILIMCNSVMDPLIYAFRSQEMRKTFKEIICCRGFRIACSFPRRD
T2 sequence (P41968 whole entry): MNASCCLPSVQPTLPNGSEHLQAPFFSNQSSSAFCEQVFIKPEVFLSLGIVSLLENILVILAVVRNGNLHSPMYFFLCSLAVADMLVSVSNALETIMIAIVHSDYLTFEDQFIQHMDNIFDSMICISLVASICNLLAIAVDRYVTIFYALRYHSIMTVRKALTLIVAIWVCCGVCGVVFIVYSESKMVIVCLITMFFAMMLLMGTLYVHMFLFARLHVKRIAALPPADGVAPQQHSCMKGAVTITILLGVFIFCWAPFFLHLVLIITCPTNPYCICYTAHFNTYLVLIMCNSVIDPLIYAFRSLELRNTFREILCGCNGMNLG
T3 sequence (P32245 whole entry): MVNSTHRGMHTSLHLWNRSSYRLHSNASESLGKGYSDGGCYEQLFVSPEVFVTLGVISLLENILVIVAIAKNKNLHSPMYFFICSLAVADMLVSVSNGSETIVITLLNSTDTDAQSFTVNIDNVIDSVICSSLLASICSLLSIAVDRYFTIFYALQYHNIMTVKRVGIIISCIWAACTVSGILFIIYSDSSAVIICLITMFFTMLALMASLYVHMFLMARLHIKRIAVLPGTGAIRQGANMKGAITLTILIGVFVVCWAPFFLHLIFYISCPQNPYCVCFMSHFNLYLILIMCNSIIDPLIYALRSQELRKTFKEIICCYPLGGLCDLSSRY

As for `N=C(N)NCCC[C@@H]1NC(=O)[C@@H](Cc2ccccc2)NC(=O)[C@H](Cc2cnc[nH]2)NC(=O)c2cc([N+](=O)[O-])ccc2SC[C@@H](C(N)=O)NC(=O)[C@@H](Cc2ccc3ccccc3c2)NC1=O`, the result (in [1]; in [2]; on Melanocortin receptor 4 [5]; at Melanocortin receptor 4 [6]; on Melanocortin receptor 5 [8]; at Melanocortin receptor 5 [9]) was inactive. The Activity in [3] was 0%; at Melanocortin receptor 3 [4] it was 75%; on Melanocortin receptor 4 [7], 0%; on Melanocortin receptor 5 [10] it was 0%.

`N=C(N)NCCC[C@@H]1NC(=O)[C@@H](Cc2ccccc2)NC(=O)[C@H](Cc2cnc[nH]2)NC(=O)c2cc([N+](=O)[O-])ccc2SC[C@@H](C(N)=O)NC(=O)[C@H](Cc2c[nH]c3ccccc23)NC1=O`: the Activity (in test [3]; on Melanocortin receptor 3 [4]; on Melanocortin receptor 4 [7]; on Melanocortin receptor 5 [10]) was 100% each time.

Take `N=C(N)NCCC[C@@H]1NC(=O)[C@H](CCCNC(N)=O)NC(=O)[C@H](Cc2cnc[nH]2)NC(=O)c2cc([N+](=O)[O-])ccc2SC[C@@H](C(N)=O)NC(=O)[C@H](Cc2c[nH]c3ccccc23)NC1=O`: the result (in test [1]; in test [2]; at Melanocortin receptor 3 [11]; at Melanocortin receptor 3 [12]; on Melanocortin receptor 4 [5]; on Melanocortin receptor 4 [6]) was inactive. For the same compound, the outcome at Melanocortin receptor 5 [8] and at Melanocortin receptor 5 [9] was inactive. Besides, the Activity (in test [3]; at Melanocortin receptor 3 [4]; on Melanocortin receptor 4 [7]; on Melanocortin receptor 5 [10]) was 0% each time.

Regarding `N=C(N)NCCC[C@@H]1NC(=O)[C@@H](Cc2ccccc2)NC(=O)[C@H](Cc2cnc[nH]2)NC(=O)c2cc([N+](=O)[O-])ccc2SC[C@@H](C(N)=O)NC(=O)[C@H](Cc2ccccc2)NC1=O`, in test [13], the IC50 is above 1000 nM. Further, the result (in test [2]; at Melanocortin receptor 3 [11]; at Melanocortin receptor 3 [12]; on Melanocortin receptor 4 [5]; on Melanocortin receptor 4 [6]; at Melanocortin receptor 5 [8]) was inactive. In addition, the result on Melanocortin receptor 5 [9] was inactive. Further, the Activity (in test [3]; at Melanocortin receptor 3 [4]; at Melanocortin receptor 4 [7]; on Melanocortin receptor 5 [10]) was 0% in each case.

Consider `N=C(N)NCCC[C@@H]1NC(=O)[C@@H](Cc2ccccc2)NC(=O)[C@H]2CCCN2C(=O)c2cc([N+](=O)[O-])ccc2SC[C@@H](C(N)=O)NC(=O)[C@H](Cc2c[nH]c3ccccc23)NC1=O`, for which, in test [13] (hek293), the 50% inhibitory concentration (IC50) is above 1500 nM. In addition, the outcome (in test [2]; on Melanocortin receptor 3 [11]; at Melanocortin receptor 3 [12]; at Melanocortin receptor 4 [5]; at Melanocortin receptor 4 [6]; on Melanocortin receptor 5 [8]) was inactive. The result on Melanocortin receptor 5 [9] was inactive. Also, the Activity (in [3]; at Melanocortin receptor 3 [4]; at Melanocortin receptor 4 [7]; at Melanocortin receptor 5 [10]) was 0% each time.

As for `N=C(N)NCCC[C@@H]1NC(=O)[C@@H](Cc2ccccc2)NC(=O)[C@H]2C[C@@H](O)CN2C(=O)c2cc([N+](=O)[O-])ccc2SC[C@@H](C(N)=O)NC(=O)[C@H](Cc2c[nH]c3ccccc23)NC1=O`, the result (in [1]; in [2]; on Melanocortin receptor 3 [11]; on Melanocortin receptor 3 [12]; at Melanocortin receptor 4 [5]; at Melanocortin receptor 4 [6]) was inactive. Further, the outcome on Melanocortin receptor 5 [8] and at Melanocortin receptor 5 [9] was inactive. The Activity (in [3]; at Melanocortin receptor 3 [4]; at Melanocortin receptor 4 [7]; on Melanocortin receptor 5 [10]) was 0% in each case.

As to `N=C(N)NCCC[C@H]1NC(=O)[C@@H](Cc2ccccc2)NC(=O)[C@H](Cc2cnc[nH]2)NC(=O)c2cc([N+](=O)[O-])ccc2SC[C@@H](C(N)=O)NC(=O)[C@H](Cc2c[nH]c3ccccc23)NC1=O`, the outcome (in test [1]; in test [2]; on Melanocortin receptor 3 [12]; on Melanocortin receptor 4 [5]; at Melanocortin receptor 4 [6]; at Melanocortin receptor 5 [8]) was inactive. The result at Melanocortin receptor 5 [9] was inactive. Also, the Activity (in test [3]; at Melanocortin receptor 3 [4]; at Melanocortin receptor 4 [7]; at Melanocortin receptor 5 [10]) was 0% throughout. On Melanocortin receptor 3 [14], this compound came in with an IC50 above 10000 nM.

For the compound `NC(=O)[C@@H]1CSc2ccc([N+](=O)[O-])cc2C(=O)N[C@@H](Cc2cnc[nH]2)C(=O)N[C@H](Cc2ccccc2)C(=O)N[C@@H](CCCN=C(N)N)C(=O)N[C@H](Cc2ccc3ccccc3c2)C(=O)N1`, the IC50 at Melanocortin receptor 3 [14] is above 8000 nM. In addition, on Melanocortin receptor 3 [15], the EC50 was 330 nM.

For the compound `NCCCC[C@@H]1NC(=O)[C@@H](Cc2ccccc2)NC(=O)[C@H](Cc2cnc[nH]2)NC(=O)c2cc([N+](=O)[O-])ccc2SC[C@@H](C(N)=O)NC(=O)[C@H](Cc2c[nH]c3ccccc23)NC1=O`, the outcome (in test [1]; in test [2]; on Melanocortin receptor 3 [12]; at Melanocortin receptor 4 [5]; at Melanocortin receptor 4 [6]; at Melanocortin receptor 5 [8]) was inactive. In addition, the result at Melanocortin receptor 5 [9] was inactive. The Activity (in [3]; on Melanocortin receptor 3 [4]; on Melanocortin receptor 4 [7]; on Melanocortin receptor 5 [10]) was 0% in each case. At Melanocortin receptor 3 [14], this compound had an IC50 above 1000 nM.

As for `N=C(N)NCCC[C@@H]1NC(=O)[C@@H](Cc2ccc3ccccc3c2)NC(=O)[C@H](Cc2cnc[nH]2)NC(=O)c2cc([N+](=O)[O-])ccc2SC[C@@H](C(N)=O)NC(=O)[C@H](Cc2c[nH]c3ccccc23)NC1=O`, the Activity in [3] is above 100%; on Melanocortin receptor 3 [4], 0%; on Melanocortin receptor 4 [7], 0%; at Melanocortin receptor 5 [10] it was 0%. The outcome at Melanocortin receptor 3 [12], on Melanocortin receptor 4 [5], on Melanocortin receptor 4 [6] and at Melanocortin receptor 5 [9] was inactive.

On to `N=C(N)NCCC[C@@H]1NC(=O)[C@@H](Cc2ccccc2)NC(=O)[C@H](Cc2cnc[nH]2)NC(=O)c2cc([N+](=O)[O-])ccc2SC[C@@H](C(N)=O)NC(=O)[C@H](Cc2ccc3ccccc3c2)NC1=O`, for which the Activity in [3] is 110%; on Melanocortin receptor 3 [4], above 100%; on Melanocortin receptor 4 [7], 3%; on Melanocortin receptor 5 [10], 0%. Also, the result at Melanocortin receptor 4 [6] and on Melanocortin receptor 5 [9] was inactive.

Take `N=C(N)NCCC[C@@H]1NC(=O)[C@H](Cc2ccc(N)cc2)NC(=O)[C@H](Cc2cnc[nH]2)NC(=O)c2cc([N+](=O)[O-])ccc2SC[C@@H](C(N)=O)NC(=O)[C@H](Cc2c[nH]c3ccccc23)NC1=O`: the Activity in test [3] stood at 9%; at Melanocortin receptor 3 [4], 5%; at Melanocortin receptor 4 [7] it was 0%; on Melanocortin receptor 5 [10] it was 0%. In addition, the outcome on Melanocortin receptor 4 [5], on Melanocortin receptor 4 [6], on Melanocortin receptor 5 [8] and at Melanocortin receptor 5 [9] was inactive.
